# Measurements taken from ChEMBL document CHEMBL4680373, “Evaluation of 5-(Trifluoromethyl)-1,2,4-oxadiazole-Based Class IIa HDAC Inhibitors for Huntington's Disease” (ACS Med Chem Lett, 2021).
# Experiments:
# [1] = Inhibition of Class 1/2b HDAC in human Jurkat E6.1 cells using Boc-Lys-(Ac)-AMC as substrate by fluorogenic assay; assay type: cell-based
# Summary of the method: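 Whole-cell assay in Jurkat E6.1 cells with artificial fluorogenic substrates: Boc-Lys-(TFA)-AMC for class IIa/HDAC8 activity, which in this line is mostly HDAC4, and Boc-Lys-(Ac)-AMC for class I/IIb activity. IC50 given as the geometric mean of three experiments.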
# [2] = Kinetic solubility of the compound; assay type: physicochemical; conditions: read-out: Kinetic_solubility
# [3] = target: Muscarinic acetylcholine receptor M1 (Homo sapiens) (UniProt P11229); assay: Displacement of [3H]pirenzapine from human recombinant M1 receptor at 10 uM incubated for 1 hr by radiometric scintillation counting analysis
# Summary of the method: (§1)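 Broad selectivity panel of binding, cellular, functional and enzymatic assays run by a contract lab. Each test was done at a single 10 μM concentration and reported as percent inhibition.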
# [4] = target: Muscarinic acetylcholine receptor M2 (Homo sapiens) (UniProt P08172); assay: Displacement of [3H]AF-DX384 from human recombinant M2 receptor at 10 uM incubated for 1 hr by radiometric scintillation counting analysis; summary of the method: as §1
# [5] = target: Muscarinic acetylcholine receptor M3 (Homo sapiens, UniProt P20309); assay: Displacement of [3H]4-DAMP from human recombinant M3 receptor at 10 uM incubated for 1 hr by radiometric scintillation counting analysis; summary of the method: as §1
# [6] = target: Muscarinic acetylcholine receptor M5 (Homo sapiens) (UniProt P08912); assay: Displacement of [3H]4-DAMP from human recombinant M5 receptor at 10 uM incubated for 1 hr by radiometric scintillation counting analysis; summary of the method: as §1
# [7] = target: Muscarinic acetylcholine receptor M1 (Homo sapiens, UniProt P11229); assay: Displacement of [3H]pirenzapine from human recombinant M1 receptor incubated for 1 hr by radiometric scintillation counting analysis
# [8] = target: Cytochrome P450 3A4 (Homo sapiens, UniProt P08684); assay: Inhibition of CYP3A4 in human liver microsomes using midazolam as substrate incubated for 15 mins by LC-MS/MS analysis; assay type: ADME
# [9] = Metabolic stability of the compound in C57BL/6 mouse plasma at 5 uM measured for 60 mins by LC-MS/MS analysis; assay type: ADME, cell-free; conditions: 1 h
# [10] = Metabolic stability of the compound in human plasma; assay type: ADME, cell-free
# [11] = Stability of the compound in simulated gastric fluid at 10 uM at pH 1.2 incubated for 4 hrs by LC-MS/MS analysis
# [12] = Unbound fraction in mouse blood by equilibrium dialysis method; assay type: ADME, tissue-based
# Summary of the method: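 Compound added to mouse blood; unbound fraction determined by equilibrium dialysis.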
# [13] = Volume of distribution in C57BL/6J mouse at 3.3 mg/kg, iv by LC-MS/MS analysis; assay type: ADME, organism-based; conditions: in vivo
# Summary of the method: (§2)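 Fed male C57Bl/6 mice dosed once intravenously at 3.3 mg/kg and by oral gavage at 11.5 mg/kg. Compound levels were quantified to derive PK parameters.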
# [14] = Plasma clearance in C57BL/6J mouse at 3.3 mg/kg, iv by LC-MS/MS analysis; assay type: ADME, organism-based; summary of the method: as §2
# [15] = Time during which drug concentration exceeds the IC50 for inhibition of human Class 2A HDAC in C57BL/6J mouse brain at 10 mg/kg, po administered via gavage by LC-MS/MS analysis; assay type: organism-based; conditions: in vivo
# Summary of the method: (§3)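 Single oral gavage doses of 10, 30 or 100 mg/kg were given to C57/BL6 mice. Brain and blood were sampled from 0.25 to 12 h and compound measured by LC-MS/MS. The time that total brain exposure stayed above the class IIa cellular IC50 was then estimated.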
# [16] = Time during which drug concentration exceeds the IC50 for inhibition of human Class 2A HDAC in C57BL/6J mouse brain at 30 mg/kg, po administered via gavage by LC-MS/MS analysis; assay type: organism-based; conditions: in vivo; summary of the method: as §3
# [17] = In vivo inhibition of Class 1 HDAC in C57BL/6J mouse brain assessed as increase in histone H3/H4 acetylation administered orally via gavage measured after 2 hrs by western blot analysis; assay type: organism-based; conditions: po, dose 10-100 mg/kg
# Summary of the method: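 Brain samples were taken 2 h after single oral gavage doses (10, 30, 100 mg/kg). Western blots probed H3, H4 and tubulin acetylation, each normalized to its own total-protein band. Comparison was against samples taken 5 min after a 10 mg/kg dose.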
# [18] = Stability of the compound in 10% (w/v) hydroxypropyl-beta-cyclodextrin in 50 mM citrate buffer at pH 5 measured over 30 days; assay type: physicochemical; conditions: pH 5, 720 h, time 30 day
# [19] = Toxicity in CBAxC57BL/6J mouse assessed as effect on body weight at 10 to 100 mg/kg, po bid for 14.5 days; assay type: organism-based; conditions: in vivo, 348 h, dose 10-100 mg/kg, time 14.5 day
# Summary of the method: (§4)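 R6/2 HD mice and wild-type littermates, male and female, were dosed orally b.i.d. at 10, 30 or 100 mg/kg or with vehicle for 14.5 days. Vehicle was 10% (w/v) hydroxypropyl-β-cyclodextrin in 50 mM citrate buffer. Body weight, body temperature, passive observations and active manipulation scores were recorded. Blood and brain were collected 2 h after the final dose.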
# [20] = Toxicity in CBAxC57BL/6J mouse assessed as effect on locomotor activity at 10 to 100 mg/kg, po bid for 14.5 days; assay type: organism-based; conditions: in vivo, 348 h, dose 10-100 mg/kg, time 14.5 day; summary of the method: as §4
# [21] = Toxicity in CBAxC57BL/6J mouse assessed as effect on head tremor at 10 to 100 mg/kg, po bid for 14.5 days; assay type: organism-based; conditions: in vivo, 348 h, dose 10-100 mg/kg, time 14.5 day; summary of the method: as §4
# [22] = Toxicity in CBAxC57BL/6J mouse assessed as effect on tail tremor at 10 to 100 mg/kg, po bid for 14.5 days; assay type: organism-based; conditions: in vivo, 348 h, dose 10-100 mg/kg, time 14.5 day; summary of the method: as §4
# [23] = Toxicity in CBAxC57BL/6J mouse assessed as effect on straub tail at 10 to 100 mg/kg, po bid for 14.5 days; assay type: organism-based; conditions: in vivo, 348 h, dose 10-100 mg/kg, time 14.5 day; summary of the method: as §4
# [24] = Toxicity in CBAxC57BL/6J mouse assessed as effect on flaccidity at 10 to 100 mg/kg, po bid for 14.5 days; assay type: organism-based; conditions: in vivo, 348 h, dose 10-100 mg/kg, time 14.5 day; summary of the method: as §4
# [25] = Toxicity in CBAxC57BL/6J mouse assessed as effect on loss of paw pull at 10 to 100 mg/kg, po bid for 14.5 days; assay type: organism-based; conditions: in vivo, 348 h, dose 10-100 mg/kg, time 14.5 day; summary of the method: as §4
# [26] = Toxicity in CBAxC57BL/6J mouse assessed as effect on seizure by tail at 10 to 100 mg/kg, po bid for 14.5 days; assay type: organism-based; conditions: in vivo, 348 h, dose 10-100 mg/kg, time 14.5 day; summary of the method: as §4
# [27] = In vivo inhibition of Class 1 HDAC in CBAxC57BL/6J mouse brain assessed as increase in H4K12 acetylation at 30 to 100 mg/kg, po bid for 14.5 days by dot blot technique; assay type: organism-based; conditions: 348 h, dose 30-100 mg/kg, time 14.5 day
# Summary of the method: (§5)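 R6/2 and wild-type littermate mice of both sexes were dosed orally b.i.d. for 14.5 days with 10, 30 or 100 mg/kg or vehicle (10% w/v hydroxypropyl-β-cyclodextrin in 50 mM citrate buffer). Half-brains were collected 2 h after the last dose. Dot blots measured global and H4K12 acetylation; Western blots measured H3, H4 and tubulin acetylation. Genotypes were pooled.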
# [28] = In vivo inhibition of Class 2B HDAC in CBAxC57BL/6J mouse brain assessed as increase in tubulin acetylation at 30 to 100 mg/kg, po bid for 14.5 days by western blot analysis; assay type: organism-based; conditions: 348 h, dose 30-100 mg/kg, time 14.5 day; summary of the method: as §5
# Chain of Muscarinic acetylcholine receptor M5 (Homo sapiens) (P08912 whole entry): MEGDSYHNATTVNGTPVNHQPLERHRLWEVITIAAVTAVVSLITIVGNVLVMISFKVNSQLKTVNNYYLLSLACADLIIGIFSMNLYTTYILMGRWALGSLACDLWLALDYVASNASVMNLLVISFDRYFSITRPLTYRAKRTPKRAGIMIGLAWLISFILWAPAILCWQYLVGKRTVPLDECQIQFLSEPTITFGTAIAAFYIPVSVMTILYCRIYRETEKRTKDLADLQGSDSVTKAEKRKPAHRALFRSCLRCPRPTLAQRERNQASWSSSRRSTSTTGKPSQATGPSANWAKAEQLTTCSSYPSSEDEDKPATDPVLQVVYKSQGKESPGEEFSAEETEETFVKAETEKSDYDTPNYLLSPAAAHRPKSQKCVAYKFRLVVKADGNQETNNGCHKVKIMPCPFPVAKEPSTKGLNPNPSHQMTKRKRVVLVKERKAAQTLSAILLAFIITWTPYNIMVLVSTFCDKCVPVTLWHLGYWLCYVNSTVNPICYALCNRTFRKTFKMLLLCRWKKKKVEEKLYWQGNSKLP
# Chain of Muscarinic acetylcholine receptor M2 (Homo sapiens) (P08172 whole entry): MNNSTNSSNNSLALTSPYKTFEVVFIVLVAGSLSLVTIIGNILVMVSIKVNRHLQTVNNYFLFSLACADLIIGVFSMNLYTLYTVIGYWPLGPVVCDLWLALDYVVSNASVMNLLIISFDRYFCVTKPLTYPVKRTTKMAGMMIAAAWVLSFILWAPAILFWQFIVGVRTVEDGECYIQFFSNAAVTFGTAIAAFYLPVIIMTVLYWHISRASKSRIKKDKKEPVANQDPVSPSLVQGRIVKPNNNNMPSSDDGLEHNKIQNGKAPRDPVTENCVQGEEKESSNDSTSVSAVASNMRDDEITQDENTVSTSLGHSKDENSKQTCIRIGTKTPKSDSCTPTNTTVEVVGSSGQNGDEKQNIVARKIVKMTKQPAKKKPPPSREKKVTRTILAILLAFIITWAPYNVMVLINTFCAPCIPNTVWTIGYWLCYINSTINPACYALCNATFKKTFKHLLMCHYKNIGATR
# Chain of Cytochrome P450 3A4 (P08684 whole entry): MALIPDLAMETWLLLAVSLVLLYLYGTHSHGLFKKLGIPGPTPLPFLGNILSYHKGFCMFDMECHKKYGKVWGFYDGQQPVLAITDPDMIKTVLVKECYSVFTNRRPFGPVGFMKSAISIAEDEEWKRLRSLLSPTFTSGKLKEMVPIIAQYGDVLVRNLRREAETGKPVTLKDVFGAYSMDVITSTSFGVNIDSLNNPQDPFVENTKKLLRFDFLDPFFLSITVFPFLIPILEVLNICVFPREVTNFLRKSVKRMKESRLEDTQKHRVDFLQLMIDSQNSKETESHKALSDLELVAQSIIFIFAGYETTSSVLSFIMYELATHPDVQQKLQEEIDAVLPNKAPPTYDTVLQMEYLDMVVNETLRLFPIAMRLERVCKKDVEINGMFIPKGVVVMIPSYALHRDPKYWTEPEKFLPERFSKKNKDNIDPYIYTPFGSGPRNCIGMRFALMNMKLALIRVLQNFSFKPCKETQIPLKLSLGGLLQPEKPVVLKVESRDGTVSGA
# Chain of Muscarinic acetylcholine receptor M3 (P20309 whole entry, looked up): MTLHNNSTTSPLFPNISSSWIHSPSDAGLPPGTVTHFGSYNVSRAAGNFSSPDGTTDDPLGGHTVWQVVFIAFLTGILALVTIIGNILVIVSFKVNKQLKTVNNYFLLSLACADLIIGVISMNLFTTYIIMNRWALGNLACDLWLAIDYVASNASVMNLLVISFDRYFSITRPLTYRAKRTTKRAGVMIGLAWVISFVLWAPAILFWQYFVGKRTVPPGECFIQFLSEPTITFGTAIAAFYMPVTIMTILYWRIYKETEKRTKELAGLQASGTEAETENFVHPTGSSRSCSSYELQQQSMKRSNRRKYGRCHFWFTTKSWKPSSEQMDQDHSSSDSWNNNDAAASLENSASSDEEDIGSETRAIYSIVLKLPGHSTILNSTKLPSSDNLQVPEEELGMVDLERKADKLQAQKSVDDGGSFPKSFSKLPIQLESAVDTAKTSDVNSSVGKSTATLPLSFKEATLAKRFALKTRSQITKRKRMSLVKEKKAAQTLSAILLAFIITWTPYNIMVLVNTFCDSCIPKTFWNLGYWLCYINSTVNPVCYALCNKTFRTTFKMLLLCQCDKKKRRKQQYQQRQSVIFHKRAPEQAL
# Chain of Muscarinic acetylcholine receptor M1 (P11229 whole entry): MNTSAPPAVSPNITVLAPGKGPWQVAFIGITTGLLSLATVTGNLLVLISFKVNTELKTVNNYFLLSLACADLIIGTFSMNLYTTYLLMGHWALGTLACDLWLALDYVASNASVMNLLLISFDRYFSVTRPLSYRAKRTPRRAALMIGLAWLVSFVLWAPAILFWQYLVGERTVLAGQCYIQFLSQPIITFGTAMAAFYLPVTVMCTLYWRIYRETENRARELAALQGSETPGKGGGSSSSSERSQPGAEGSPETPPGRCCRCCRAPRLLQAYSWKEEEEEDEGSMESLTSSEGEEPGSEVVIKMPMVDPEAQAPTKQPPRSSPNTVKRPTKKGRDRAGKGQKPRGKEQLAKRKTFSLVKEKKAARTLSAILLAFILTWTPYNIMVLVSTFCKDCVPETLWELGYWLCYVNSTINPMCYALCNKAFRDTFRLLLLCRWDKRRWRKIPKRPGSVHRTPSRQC
# Chain of Muscarinic acetylcholine receptor M1 (Homo sapiens) (P11229 whole entry): as above
smiles,measurement,setting,value
C[C@H](CN1CCC[C@@H]1C)NC(=O)c1ccc(-c2noc(C(F)(F)F)n2)cc1,IC50,[1],5 µM
same,solubility kinetic,[2],166 µM
same,inhibition,[3],> 80%
same,inhibition,[4],> 80%
same,inhibition,[5],> 80%
same,inhibition,[6],> 80%
same,Kd,[7],> 5 µM
same,IC50,[8],> 50 µM
same,Stabilty,[9],Stable
same,Stabilty,[10],Stable
same,Stability,[11],Stable
same,fraction unbound,[12],0.73
same,Vd,[13],3.8 L/kg
same,clearance,[14],70 mL/min/kg
same,T>IC50,[15],4 h
same,T>IC50,[16],8 h
same,Activity,[17],Toxic
same,Stabilty,[18],Stable
same,Activity,[19],Non-Toxic
same,Activity,[20],Non-Toxic
same,Activity,[21],Non-Toxic
same,Activity,[22],Non-Toxic
same,Activity,[23],Non-Toxic
same,Activity,[24],Non-Toxic
same,Activity,[25],Non-Toxic
same,Activity,[26],Non-Toxic
same,Activity,[27],Toxic
same,Activity,[28],Toxic
